From PubChem BioAssay
NTR1 ag: NTR1 (human) agonism | activation, % at 20 µM | P30989 | NTR1-U2OS beta-arrestin-GFP spot imaging, agonist mode | hit rate 0.17% among 330,000;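 active means activation at or above 40% of the spot to cytoplasm intensity ratio, with at least 20 cells analyzed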
Arr AP2 block: inhibitors of human beta-arrestin and AP2 interaction | FITC-arrestin peptide / GST-AP2 beads, flow cytometry; AP2 beta2 appendage carries R879A mutation | inhibition, % at 10 µM | hit rate 0.31% among 340,000 | AID 504490;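 active means inhibition above a set limit, near 3 SD of compounds lacking own fluorescence, cut at about 54% in these data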
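Material – AP2 appendage R879A on GSH beads · Buffer or medium – PBS with 0.05% Tween 20 and 0.1% BSA · Probe or stimulus – fluorescein-tagged arrestin peptide at 50 nM final · Incubation – compound with beads 12 min RT, then probe 1 h RT · Detection – high-throughput flow cytometry of beads, ex 488, em 535 nm · Evaluation – percent response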
H9c2 TAG inh: reduces triacylglycerol accumulation in H9c2 cells; Nile Red lipid (TAG) fluorescence; cells loaded with 200 µM oleic acid; inhibition, % at 12.5 µM; hit rate 0.66% among 230,000; AID 651582;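 active means pattern-corrected inhibition of lipid staining of at least 50% with the nuclear-stain viability signal not falling by more than 50%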
B2AR ag: activates human beta-2 adrenergic receptor causing internalization | P07550 | hit rate 0.43% among 340,000 | Am2.2-beta2AR cells, FAP receptor internalization, flow cytometry | AID 504454 | response, % (concentration not given with the values);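 active means response above a set limit, near 3 SD of response in nonfluorescent compounds, cut at about 42% in these data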
GRK2 inh: blocks RNA aptamer binding to human GRK2. hit rate 0.59% among 330,000. AID 488847. inhibition of aptamer binding, % at 10 µM. bead flow cytometry, FAM-aptamer displacement from GRK2;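 active means inhibition of aptamer binding above 40%, roughly 3 SD of noise, on plates passing a quality check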;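 further: median bead fluorescence of bound FAM aptamer so fluorescent compounds give negative values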
Target sequence (P25098 whole entry, looked up): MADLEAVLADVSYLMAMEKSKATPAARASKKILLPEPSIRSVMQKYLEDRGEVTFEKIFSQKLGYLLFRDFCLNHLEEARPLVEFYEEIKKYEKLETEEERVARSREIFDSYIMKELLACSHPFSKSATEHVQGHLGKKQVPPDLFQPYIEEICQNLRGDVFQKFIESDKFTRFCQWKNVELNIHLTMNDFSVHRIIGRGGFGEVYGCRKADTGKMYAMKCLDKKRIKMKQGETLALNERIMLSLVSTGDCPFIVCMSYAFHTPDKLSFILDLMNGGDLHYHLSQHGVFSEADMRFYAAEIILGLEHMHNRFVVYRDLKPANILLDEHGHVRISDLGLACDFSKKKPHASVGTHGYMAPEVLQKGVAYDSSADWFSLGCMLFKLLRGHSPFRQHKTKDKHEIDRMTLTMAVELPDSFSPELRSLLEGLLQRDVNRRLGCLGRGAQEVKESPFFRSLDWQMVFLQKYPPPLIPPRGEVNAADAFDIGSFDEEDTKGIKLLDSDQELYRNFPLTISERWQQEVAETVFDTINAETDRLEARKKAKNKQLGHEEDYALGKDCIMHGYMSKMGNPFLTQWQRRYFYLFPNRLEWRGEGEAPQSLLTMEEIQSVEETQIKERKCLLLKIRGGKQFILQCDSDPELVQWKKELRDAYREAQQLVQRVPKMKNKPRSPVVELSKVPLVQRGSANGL
Lipid droplet: modulators of hepatic lipid droplet formation; hit rate 0.4% among 240,000; AML12 mouse hepatocytes, oleate lipid droplets, BODIPY imaging; AID 1656; inhibition, % at 6.5 µM;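 active means lipid droplet intensity inhibited by at least 50%, with more than 500 cells counted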
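Assay system: AML12 mouse liver cells | Compound dosing: One dose, 6.5 µM compound | Read-out basis: Droplet intensity reduction, % inhibition | Measured by: Fluorescence imaging, 20x objective, two fields per well | Schedule: Overnight treatment with compound plus oleate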
GRK2 inh confirm: human GRK2 inhibition confirmation, cherry pick 1 | shares compounds with GRK2 inh | bead-bound GRK2, FAM-aptamer displacement, flow cytometry | aptamer displacement, % at 10 µM | hit rate 4% among 2,000;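 active means aptamer displacement above 40%, near three times the noise of non-fluorescent compounds, on plates passing quality checks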;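 further: negative values mostly reflect intrinsic compound fluorescence rather than true enhancement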
Aptamer quench SP: counter-screen for GRK2 aptamer inhibitors: fluorescent aptamer quenchers; fluorescence response (% of DMSO), % at 10 µM; 2,000 tested, under 10 active; Carboxyfluorescein RNA aptamer on beads, flow cytometry quenching; hits give low values; AID 504580; shares compounds with GRK2 inh;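 active means compounds that quench the bead-bound fluorescent RNA probe, cutting fluorescence to under half of the solvent control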;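 further: counterscreen run without GRK2 so only probe quenching by compound is measured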
GRK2 confirm 2: human GRK2 inhibition confirmation, cherry pick 2 | bead-bound GRK2, FAM-aptamer displacement, flow cytometry | shares compounds with GRK2 inh | AID 504782 | 360 tested, under 10 active | inhibition of aptamer binding, % at 10 µM;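 active means inhibition of aptamer binding above 40%, about triple the noise seen with nonglowing compounds, on plates passing quality control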;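 further: negative values mostly come from compounds that fluoresce themselves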
FAM quench CP2: quenches fluorescent RNA aptamer, GRK2 hit artifact; 360 tested, under 10 active; fluorescence response vs DMSO, % at 10 µM; carboxyfluorescein RNA aptamer beads, flow cytometry quenching; hits give low values; shares compounds with GRK2 inh;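 active means response vs DMSO under 50%, meaning signal dropped by over half, treated as fluorescence quencher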;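 further: labelled aptamer on streptavidin beads without GRK2 as a quench counter-screen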
Numbers stand for hits; . = inactive; / = no result given. This is a sample that favours compounds with a hit; in the whole collection about 2% have one here.

SMILES	NTR1 ag	Arr AP2 block	H9c2 TAG inh	B2AR ag	GRK2 inh	Lipid droplet	GRK2 inh confirm	Aptamer quench SP	others
O=C(CCc1nc2ccccc2c(=O)[nH]1)Nc1ccc(F)c([N+](=O)[O-])c1	.	.	.	.	46	.	.	.
CCc1ccc(CNc2ccc3c(c2)ncn3C(C)(C)C)cc1	.	.	/	.	.	.	.	.
COc1cc2c(cc1OC)C(COc1cccc(C(F)(F)F)c1)NCC2 (configuration not stated)	.	.	/	.	.	.	/	/
CC(=O)N1N=C(c2ccccc2OC(=O)/C=C/c2ccccc2)CC1c1ccccc1 (configuration not stated)	.	.	/	.	.	.	/	/
CSc1ccc(CN2CCN(S(=O)(=O)Cc3ccccc3)CC2)cc1	.	.	.	.	55	.	/	/	GRK2 confirm 2=.;FAM quench CP2=.
COc1cccc(-c2sc3ccc(OC)cc3c2-c2ccc(OCCN3CCCC3)cc2)c1	.	.	.	.	.	/	/	/
O=C(NCCCN1CCCC1)c1ccc2c(c1)N(Cc1cccc(Cl)c1)C(=O)c1ccccc1S2(=O)=O	/	/	.	/	/	/	/	/
O=C(Nc1cc(S(=O)(=O)N2CCOCC2)ccc1OCC(F)(F)F)C1=COCCO1	.	.	.	.	.	/	/	/
COc1cc(C(=O)NC(C)C2CC3CCC2C3)cc(OC)c1OC (configuration not stated)	.	.	/	.	.	.	/	/
Cc1cccc(NS(=O)(=O)c2ccc(-n3cccn3)cc2)c1C	.	.	/	.	.	.	/	/
O=C1CC2(CCN(C(=O)c3c(F)cccc3F)CC2)Oc2ccccc21	.	.	.	.	.	/	/	/
Nc1cc(=O)nc(SCC(=O)N2CCN(c3ccccc3)CC2)n1-c1ccc(F)cc1	.	.	.	.	.	.	/	/
CN1CCN(C(=O)/C=C/c2ccc(Cl)cc2)CC1	.	.	.	.	.	.	/	/
CCn1c(C)cc(C(=O)CSc2nnc(-c3ccco3)o2)c1C	.	.	.	.	.	/	/	/
NC(Cc1ccccc1)c1csc(NC(=O)c2cccc(OC(F)(F)F)c2)n1 (configuration not stated)	/	/	.	/	/	/	/	/
O=C(c1cccs1)N1C[C@@H](n2cc(C3CC3)nn2)[C@H](O)C[C@@H]1c1ccccc1	/	/	.	/	/	/	/	/
Cc1ccc(C(=O)NNC(=O)C2CC2)cc1Br	.	.	.	.	.	.	/	/
CCC(CO)Nc1ccc(-c2n[nH]c(=O)c3ccccc23)cc1[N+](=O)[O-] (configuration not stated)	.	.	/	.	60	.	/	/	GRK2 confirm 2=.;FAM quench CP2=.
CCOc1ccc(NC(=O)CSc2ccc3nnc(-c4cccnc4)n3n2)cc1	.	.	.	.	41	.	/	/	GRK2 confirm 2=.;FAM quench CP2=.
CC(=O)CCN1C(=O)NC2(CCCc3ccccc32)C1=O (configuration not stated)	.	.	.	.	58	.	/	/	GRK2 confirm 2=.;FAM quench CP2=.
COC(=O)Cn1c(CN2CCOCC2)nc2c1c(=O)[nH]c(=O)n2C	.	.	.	.	.	.	.	.
COc1cc(C(C)=O)ccc1OCC(=O)Nc1ccccc1N1CCCC1	.	.	.	.	87.0	.	/	/	GRK2 confirm 2=.;FAM quench CP2=.
COc1ccc(Cn2c(=O)sc3ccccc32)cc1	.	.	.	.	.	.	/	/
O=C(Oc1cc(=O)oc2ccccc12)c1ccccc1	.	.	/	.	100	.	.	.
CCCCCn1c(=S)[nH]c2ncccc2c1=O	.	.	.	.	.	/	/	/
SMILES	NTR1 ag	Arr AP2 block	H9c2 TAG inh	B2AR ag	GRK2 inh	Lipid droplet	GRK2 inh confirm	Aptamer quench SP	others
Cc1ccc(/C=C2\SC(=S)N(C3CCS(=O)(=O)C3)C2=O)o1 (configuration not stated)	.	.	/	.	43	.	.	.
O=C(c1ccncc1)N1CCN(S(=O)(=O)c2ccc(OC(F)(F)F)cc2)CC1	.	.	.	.	.	/	/	/
O=C1CNC(=S)N1c1nc(-c2ccccc2)cs1	.	.	/	.	.	.	/	/
COCCNC(=O)c1c[nH]c2ccc(S(=O)(=O)Nc3ccc(F)cc3F)cc2c1=O	.	.	/	.	91	.	.	.
CCOC(=O)/C(C#N)=c1/s/c(=C2\C=Cc3ccccc3N2CC)c(=O)n1CC	.	.	.	.	65	/	.	.
CC(C)(C)n1cnc2cc(NCc3ccccc3O)ccc21	.	.	/	.	.	.	.	.
COc1ccc(NC(=O)Nc2c(O)ccc3ccccc23)cc1	.	.	.	.	.	/	/	/
Nc1nc(Nc2cccc3ccccc23)nc(C2CCCC2=O)n1 (configuration not stated)	.	/	/	/	.	/	/	/
O=C(NCc1ccco1)c1c2c(nc3ccccc13)CCC2	.	.	.	.	.	/	/	/	GRK2 confirm 2=.;FAM quench CP2=.
O=C(O)CCc1[nH]c2ccccc2c1Sc1ccccc1	.	.	/	.	.	/	/	/
COc1ccc(-c2noc(CCC(=O)NCCc3ccccc3)n2)cc1OC	.	.	/	.	.	.	/	/
CCCOC(=O)c1ccc(NC(=O)C(CC)CC)cc1	.	.	.	.	.	.	/	/
Cc1ccc(NC(=O)C(C)OC(=O)c2nc(Cl)ccc2Cl)cc1S(=O)(=O)N1CCOCC1 (configuration not stated)	/	.	.	.	/	/	/	/
COCCNC(=O)CSc1n[nH]c(=O)n1CCc1ccccc1	.	.	/	.	.	.	/	/
Cc1cnc(CNC(=O)CC2C(=O)NCCN2Cc2cccc(F)c2F)cn1 (configuration not stated)	.	.	/	.	.	.	/	/
Cc1ccc([N+](=O)[O-])cc1S(=O)(=O)NCC1COc2ccccc2O1 (configuration not stated)	.	.	/	.	54.0	.	.	.
Cc1ccc(-n2nc3c(=O)n(CCCC(=O)NCc4cccc(F)c4)nc(C)c3c2C)cc1	.	.	/	.	.	.	/	/
